The nature of series [1]: Displacement of [3H]ketanserin from serotonin 5-HT2 receptor in pig cortical membrane. Background: In a radioligand displacement assay an active substance lowers the binding of a labelled ligand.
The nature of series [2]: Lipophilicity, log D at pH 7.4. As to conditions: buffer.
Series [3] concerns the target T1, D(2) dopamine receptor (Homo sapiens, UniProt P14416). Description: Displacement of [3H]spiperone from dopamine D2long receptor in CHO cells. Type of series: cell-based. The procedure, abridged:
(§1)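 Competition binding used membranes from stably transfected CHO cells expressing human D2long, D2short, D3 or D4.4 receptor, with [³H]spiperone at 0.1 nM final.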

Series [4] can be described thus: Displacement of [3H]prazosin from adrenergic-alpha-1 receptor in pig cortical membrane.
A further series addresses T2, D(4) dopamine receptor (Homo sapiens, UniProt P21917).
T2 sequence (P21917 whole entry): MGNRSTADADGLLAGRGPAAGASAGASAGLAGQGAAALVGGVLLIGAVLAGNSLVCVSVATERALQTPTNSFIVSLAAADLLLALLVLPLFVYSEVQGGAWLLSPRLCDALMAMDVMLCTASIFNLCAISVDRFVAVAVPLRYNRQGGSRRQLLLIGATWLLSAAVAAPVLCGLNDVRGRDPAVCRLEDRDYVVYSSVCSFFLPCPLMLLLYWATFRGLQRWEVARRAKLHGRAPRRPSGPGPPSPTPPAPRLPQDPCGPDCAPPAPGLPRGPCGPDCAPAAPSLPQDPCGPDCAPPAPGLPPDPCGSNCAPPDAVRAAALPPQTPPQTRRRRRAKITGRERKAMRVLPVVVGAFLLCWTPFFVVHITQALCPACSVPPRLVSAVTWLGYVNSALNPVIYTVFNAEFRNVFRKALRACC
Description: Displacement of [3H]spiperone from dopamine D4.4 receptor in CHO cells. Type of series: cell-based. The procedure, abridged:
as §1

Series [5] can be described thus: Displacement of [3H]8HO-DPAT from serotonin 5-HT1A receptor in pig cortical membrane.
Another series concerns the target D(1A) dopamine receptor (Sus scrofa, UniProt P50130). Description: Displacement of [3H]SCH23990 from dopamine D1 receptor in pig striatal membrane. Type of series: cell membranes, Striatum.
Another series has as its target D(3) dopamine receptor (Homo sapiens, UniProt P35462). Nature of the series: Displacement of [3H]spiperone from dopamine D3 receptor in CHO cells. Type of series: cell-based. The procedure, abridged:
as §1

Series [6] concerns the target T1, D(2) dopamine receptor. Nature of the series: Displacement of [3H]spiperone from dopamine D2short receptor in CHO cells. It is filed as cell-based. Put shortly: as §1

As a reminder, the Ki is a dissociation constant, usually derived from enzyme kinetics or from competition with a known ligand. Lower therefore signals higher affinity. As a reminder, the logD is the decadic logarithm of the distribution of all forms, ionised or not, between an organic phase and buffer at a given pH. A low value points to a more hydrophilic compound.

D(3) dopamine receptor, sequence (P35462 whole entry): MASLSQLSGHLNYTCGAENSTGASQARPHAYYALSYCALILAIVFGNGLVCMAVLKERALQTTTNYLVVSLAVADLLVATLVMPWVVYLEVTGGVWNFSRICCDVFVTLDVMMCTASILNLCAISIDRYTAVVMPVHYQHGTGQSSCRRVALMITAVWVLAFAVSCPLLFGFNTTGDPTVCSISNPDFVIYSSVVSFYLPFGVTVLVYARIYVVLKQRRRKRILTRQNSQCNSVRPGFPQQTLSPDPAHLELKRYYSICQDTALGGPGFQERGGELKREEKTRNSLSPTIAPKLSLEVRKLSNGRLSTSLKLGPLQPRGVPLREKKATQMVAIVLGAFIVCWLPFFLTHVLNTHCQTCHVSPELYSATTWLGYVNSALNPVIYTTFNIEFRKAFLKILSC
T1 sequence (P14416 whole entry): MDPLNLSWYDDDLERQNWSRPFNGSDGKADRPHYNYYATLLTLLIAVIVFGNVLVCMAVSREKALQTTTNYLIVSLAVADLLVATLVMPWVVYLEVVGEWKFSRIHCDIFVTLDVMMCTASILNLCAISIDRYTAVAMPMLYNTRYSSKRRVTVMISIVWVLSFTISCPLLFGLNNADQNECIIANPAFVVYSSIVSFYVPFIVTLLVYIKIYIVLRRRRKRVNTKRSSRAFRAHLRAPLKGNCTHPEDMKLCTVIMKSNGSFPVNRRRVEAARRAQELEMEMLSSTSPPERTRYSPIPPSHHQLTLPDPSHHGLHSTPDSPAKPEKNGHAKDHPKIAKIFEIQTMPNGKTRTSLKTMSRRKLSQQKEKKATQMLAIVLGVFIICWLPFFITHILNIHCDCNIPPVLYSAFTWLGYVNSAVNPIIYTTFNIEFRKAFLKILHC
D(1A) dopamine receptor, sequence (P50130 whole entry): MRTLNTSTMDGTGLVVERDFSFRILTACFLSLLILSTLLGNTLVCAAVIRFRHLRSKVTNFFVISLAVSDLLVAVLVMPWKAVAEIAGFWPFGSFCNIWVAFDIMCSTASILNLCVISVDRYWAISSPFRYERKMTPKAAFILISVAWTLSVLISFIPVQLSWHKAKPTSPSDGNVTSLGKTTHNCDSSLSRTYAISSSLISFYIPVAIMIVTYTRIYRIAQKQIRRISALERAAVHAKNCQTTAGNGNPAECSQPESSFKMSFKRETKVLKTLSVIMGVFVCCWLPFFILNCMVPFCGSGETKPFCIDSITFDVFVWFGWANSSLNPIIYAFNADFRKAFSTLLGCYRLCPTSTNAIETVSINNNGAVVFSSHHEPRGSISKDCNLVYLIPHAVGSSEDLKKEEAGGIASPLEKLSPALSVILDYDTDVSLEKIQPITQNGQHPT

For `C=CCN1CCC[C@H]1CNC(=O)c1cc(I)ccc1OC`, the Ki in series [1] stood at 2.4 µM; at D(2) dopamine receptor [3], 0.014 µM; in series [4], 2 µM; on D(4) dopamine receptor, 0.63 µM; in series [5] it was 0.17 µM; on D(1A) dopamine receptor, 13 µM. Moreover, the results for the Ki at D(3) dopamine receptor and at D(2) dopamine receptor [6] were 0.011 µM and 0.015 µM, respectively. The log distribution coefficient (logD) in series [2] was 2.81.
Consider `C=CCN1CCC[C@H]1CNC(=O)c1cc(CCCF)ccc1OC`, for which the Ki in series [1] was determined as 4.5 µM; at D(2) dopamine receptor [3] it was 0.03 µM; in series [4], 1.9 µM; on D(4) dopamine receptor it was 3 µM; in [5], 2.3 µM; on D(1A) dopamine receptor, 30 µM. Further, the Ki at D(3) dopamine receptor came to 0.033 µM; at D(2) dopamine receptor [6], 0.03 µM. This compound also had a logD in [2] of 2.63.
Turning to `C=CCN1CCC[C@H]1CNC(=O)c1cc(CCCF)cc(OC)c1OC` [FALLYPRIDE], the inhibition constant Ki in [1] was 3.7 µM; at D(2) dopamine receptor [3] it was 0.0022 µM; in series [4], 0.97 µM; on D(4) dopamine receptor, 1.3 µM; in [5], 1.1 µM; on D(1A) dopamine receptor it was 18 µM. On D(2) dopamine receptor [6], this compound registered a Ki of 0.0021 µM. The compound further returned a logD in [2] of 2.66.
In the case of `C=CCN1CCC[C@H]1CNC(=O)c1cc(Br)cc(OC)c1OC`, the Ki in series [1] is 1.1 µM; on D(2) dopamine receptor [3], 0.00085 µM; in [4], 1.6 µM; at D(4) dopamine receptor, 0.21 µM; in [5] it was 0.14 µM; at D(1A) dopamine receptor it was 13 µM. Also, the Ki was found to be 0.0006 µM at D(3) dopamine receptor and 0.00088 µM on D(2) dopamine receptor [6]. This compound also returned a logD in series [2] of 2.83.
As to `CCN1CCC[C@H]1CNC(=O)c1c(O)c(Cl)cc(Cl)c1OC` [RACLOPRIDE], the Ki in series [1] turned out to be 3.5 µM; in series [4], 3 µM; at D(4) dopamine receptor, 3.1 µM; in series [5], 4.4 µM; on D(1A) dopamine receptor it was 37 µM; on D(3) dopamine receptor, 0.015 µM.
On to `C=CCN1CCC[C@H]1CNC(=O)c1cc(Br)ccc1OC`, for which the Ki in [1] came to 2.1 µM; on D(2) dopamine receptor [3], 0.023 µM; in [4], 2 µM; at D(4) dopamine receptor it was 1.7 µM; in series [5], 0.23 µM; on D(1A) dopamine receptor, 17 µM. The Ki came to 0.022 µM at D(3) dopamine receptor and 0.027 µM on D(2) dopamine receptor [6]. This compound also yielded a logD in series [2] of 2.71.
On to `CCN1CCC[C@H]1CNC(=O)c1c(OC)ccc(I)c1O` [IOLOPRIDE], for which the Ki in series [1] was 2 µM; on D(2) dopamine receptor [3], 0.0042 µM; in series [4], 1.9 µM; at D(4) dopamine receptor, 0.57 µM; in series [5], 1.1 µM; on D(1A) dopamine receptor it was 12 µM. The inhibition constant (Ki) at D(3) dopamine receptor and at D(2) dopamine receptor [6] was 0.0042 µM throughout. This compound displayed a pH-dependent lipophilicity (logD) in series [2] of 3.13.
Regarding `C=CCN1CCC[C@H]1CNC(=O)c1cc(I)cc(OC)c1OC`, the Ki in series [1] was determined as 0.49 µM; at D(2) dopamine receptor [3], 0.00068 µM; in series [4], 1.1 µM; at D(4) dopamine receptor, 0.25 µM; in series [5], 0.15 µM; on D(1A) dopamine receptor, 18 µM. The inhibition constant (Ki) was determined as 0.00046 µM at D(3) dopamine receptor and 0.00074 µM on D(2) dopamine receptor [6]. Besides, the pH-dependent lipophilicity (logD) in series [2] was 2.91.

Source of the values: ChEMBL document CHEMBL1139804, “In vitro affinities of various halogenated benzamide derivatives as potential radioligands for non-invasive quantification of D(2)-like dopamine receptors” (Bioorg Med Chem, 2007).
